The list is not random: actives were taken first. Their share in the collection is about 3%.
MEKK2mut PB1 HTS: signal of MEK5 binding to mutant human MEKK2 PB1 domain; bead flow cytometry, Alexa488-MEK5 binding to MEKK2 mutant; 290,000 compounds, 0.35% hits; percent response, % at 10 µM; AID 1530; in the data active means percent response above about 24%, passing the limit was not always enough
UBC13 inh: blocks human UBC13 polyubiquitin chain formation; inhibition, % at 20 µM; 330,000 compounds, 0.47% hits; TR-FRET; in the data active means inhibition above about 45%, passing the limit was not always enough
UCH37 DUB inh: blocks the human deubiquitinase UCH37 | Q9Y5K5 | purified proteasome/UCH37, Ub-AMC cleavage fluorescence | inhibition, % (no concentration beside the values) | 330,000 compounds, 0.33% hits | AID 588478;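 active means mean inhibition over replicate wells above about 20%, limit read from the data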;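 further: 0% = compound-free wells with enzyme and 100% = wells lacking proteasome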
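Material: human UCH37 enzyme supplied as purified proteasome complex / Amount: 0.15 nM proteasome as dispensed / Buffer or medium: pH 7.4 Tris-HCl (50 mM) with ovalbumin, ATP-MgCl2, DTT / Times: preincubation 30 min, reaction 25 min, room temperature / Technique: AMC fluorescence from Ub-AMC cleavage, excitation 355 nm, emission 460 nm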
Apaf1 inhib: inhibitors of human Apaf-1 apoptosome; O14727; reconstituted apoptosome caspase-3 activity, DEVD-Rh110 fluorescence; inhibition, % at 20 µM; 330,000 compounds, 0.71% hits; AID 489030; active means inhibition of at least 40% at 20 µM;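 further: plate controls were DMSO wells for no effect and DEVD-CHO caspase inhibitor wells for full effect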
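Assay system – apoptosome proteins · Medium – Hepes buffer, pH 7.5 · Also added – cytochrome c with DEVD-Rh110 · Timing – 30 min compound preincubation, 50 min activation, room temperature · Detection – Rh110 fluorescence, excitation 480 nm, emission 540 nm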
MEKK2 WT-MEK5: raises or lowers MEK5 binding to wildtype human MEKK2 PB1 domain; 290,000 compounds, 1.1% hits; bead flow cytometry, Alexa488-MEK5 binding to MEKK2 WT; actives lie on both sides; binding response (% of control), % at 10 µM; in the data active means binding response below about 67% or above about 130%
MEKK3 PB1 HTS: modulators (inhibitors or enhancers) of MEK5 binding to human MEKK3 PB1 domain; 290,000 compounds, 1.4% hits; bead-based flow cytometry, Alexa488-MEK5 binding to MEKK3; actives lie on both sides; 0 = blocked by unlabeled MEK5, 100 = vehicle; binding response (% of control), % at 10 µM; Q99759;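 active means binding response more than 3 SD above or below the average of its plate-row segment, actives on both sides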;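 further: Alexa488 bead fluorescence after subtracting the streptavidin-only scavenger bead signal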
Target sequence (Q99759 whole entry, looked up, the tested form may be a part): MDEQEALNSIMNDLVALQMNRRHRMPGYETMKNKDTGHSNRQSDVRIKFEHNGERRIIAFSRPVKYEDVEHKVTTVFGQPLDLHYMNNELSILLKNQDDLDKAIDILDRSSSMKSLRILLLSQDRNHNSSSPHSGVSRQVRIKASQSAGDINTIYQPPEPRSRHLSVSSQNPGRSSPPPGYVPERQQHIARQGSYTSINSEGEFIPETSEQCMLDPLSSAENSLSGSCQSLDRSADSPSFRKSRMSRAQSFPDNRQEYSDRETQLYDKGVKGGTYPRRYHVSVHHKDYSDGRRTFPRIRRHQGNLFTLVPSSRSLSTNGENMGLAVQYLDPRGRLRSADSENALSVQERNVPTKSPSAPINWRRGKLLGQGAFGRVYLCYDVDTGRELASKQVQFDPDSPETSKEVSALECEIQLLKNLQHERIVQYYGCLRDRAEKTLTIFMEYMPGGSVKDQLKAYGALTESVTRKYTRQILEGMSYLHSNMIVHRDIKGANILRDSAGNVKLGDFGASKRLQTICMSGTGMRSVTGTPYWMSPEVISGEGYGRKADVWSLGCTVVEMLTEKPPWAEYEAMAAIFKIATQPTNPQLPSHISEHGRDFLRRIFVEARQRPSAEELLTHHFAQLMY
MEKK2wt confirm: raises or lowers MEK5 binding to wildtype human MEKK2, retest. shares compounds with MEKK3 PB1 HTS. 5,900 compounds, 2.4% hits. bead flow cytometry, Alexa488-MEK5 binding to MEKK2 WT; actives lie on both sides. binding response (% of control), % at 10 µM; in the data active means binding response below about 16% or above about 210%; inactive means in between
MEKK2mut confirm: signal of MEK5 binding to mutant human MEKK2, retest; shares compounds with MEKK3 PB1 HTS; AID 1893; 5,900 compounds, 2% hits; bead flow cytometry, Alexa488-MEK5 binding to MEKK2 mutant; percent response, % at 10 µM; in the data active means percent response mostly above about 71%, no sharp cut-off; inactive means mostly below about 38%;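 further: higher means compound restores mutant binding toward wildtype level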
MEKK3 confirm: confirmation of inhibitors of MEK5 binding to human MEKK3 | shares compounds with MEKK3 PB1 HTS | bead flow cytometry, Alexa488-MEK5 binding to MEKK3; stronger effect = lower value | binding response (% of control), % at 10 µM | 5,900 compounds, 1.8% hits | AID 1894;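 active means binding response below 72% of control, or above a set upper limit, though filed actives all read lower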;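 further: 100% = DMSO only wells and 0% = binding blocked by excess unlabeled MEK5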
* marks the source's active call; other numbers are inactive results; nt = no result shown; ! = repeats disagree; [ ] = dose if it differs, or a comment.

SMILES | MEKK2mut PB1 HTS | UBC13 inh | UCH37 DUB inh | Apaf1 inhib | MEKK2 WT-MEK5 | MEKK3 PB1 HTS | MEKK2wt confirm | MEKK2mut confirm | MEKK3 confirm
O=C(/C=C(\O)c1ccc(Cl)cc1)C(=O)NNC(=O)C(O)(c1ccccc1)c1ccccc1 | 7 | -28 | 9 | 28 | 99 | 102 | nt | nt | nt
Cn1c(OCc2cccnc2)nc2c1c(=O)n(Cc1ccc(F)cc1)c(=O)n2C | -30 | 8 | 2 | -7 | 78 | 71*[inhibitor] | 99 | -2 | 104
Clc1cccc(CNCCNCc2cccc(Cl)c2)c1 | 17 | 13 | 1 | 12 | 187* | 115 | 161 | 37 | 108
COc1ccc(NC(=O)N2CCN(CCC#N)CC2)cc1 | 0 | 3 | 1 | 0 | 96 | 100 | nt | nt | nt
O=C1c2ccccc2C(=O)c2c1cccc2-n1nnc2ccccc21 | 2 | -1 | 0 | 5 | 104 | 108 | nt | nt | nt
O=C(Nc1ccnn1C1CCN(C/C=C/c2ccccc2)CC1)c1cccc(F)c1 | 16 | 5 | 6 | 4 | 140* | 107 | 122 | 11 | 107
CCOc1ccc(N2CSC(=S)N(c3ccc(OCC)cc3)C2)cc1 | -2 | -4 | 2 | 5 | 98 | 102 | nt | nt | nt
O=S(=O)(c1ccccc1)n1ccc(-c2cnc(-c3ccccc3)s2)n1 | 4 | 4 | -6 | 15 | 122 | 129* | 99 | -3 | 100
CCCS(=O)(=O)c1nc(S(=O)(=O)c2ccc(C)cc2)c(NCCCN(C)C)s1 | 1 | 12 | 2 | 4 | 100 | 103 | nt | nt | nt
S=C(NCCN1CCOCC1)Nc1cccc(Cl)c1 | 5 | 8 | -24 | -6 | 110 | 112 | nt | nt | nt
O=C(NCCCN1CCC(Cc2ccccc2)CC1)c1ccc2nc(N3CCOCC3)sc2c1 | 9 | 5 | 1 | 13 | 144* | 104 | 147 | 17 | 101
O=C(Nc1cccc2c1CCCC2)c1ccccc1F | -2 | -4 | 3 | 11 | 100 | 98 | nt | nt | nt
COc1ccc(C2CC(c3ccccc3)=NN2C(=O)c2cccs2)cc1 (centres undefined) | 0 | 38 | 2 | 2 | 96 | 99 | nt | nt | nt
C[C@H](NC(=O)OCc1ccccc1)c1nnc([C@H](Cc2ccccc2)NC(=O)OC(C)(C)C)o1 | 5 | 5 | 2 | 12 | 98 | 105 | nt | nt | nt
Cc1cc2ccccc2n1CCNC(=O)c1cccs1 | -36 | 3 | 1 | 16 | 9.0*[inhibitor] | 34*[inhibitor] | 26 | -27 | 70*
COc1cccc(CNC(=O)CCl)c1 | 18 | -3 | 2 | -1 | 104 | 102 | nt | nt | nt
O=[N+]([O-])c1cccc(/C=N/NC2CCS(=O)(=O)C2)c1 (centres undefined) | -16 | -4 | nt | 1 | 96 | 87 | nt | nt | nt
N#C/C(=N\Nc1ccccc1)C(=N)N1CCOCC1 | 0 | -4 | nt | -9 | 105 | 130* | 97 | -2 | 95
COc1ccc(CNC(=O)CSCc2ccccc2Cl)cc1 | 1 | 1 | 1 | 1 | 105 | 128* | 103 | 0 | 103
O=[N+]([O-])c1ccc(N/N=C/c2ccccc2O)cc1 | 2 | -71 | nt | 14 | 102 | 104 | nt | nt | nt
C=CCc1cccc(/C=N/NC(=O)CNc2ccccc2OC)c1O | -2 | -2 | nt | 24 | 99 | 101 | nt | nt | nt
